Test results taken from ChEMBL document CHEMBL1177691, “Antineoplastic agents 582. Part 1: Isolation and structure of a cyclobutane-type sesquiterpene cancer cell growth inhibitor from Coprinus cinereus (Coprinaceae)” (2010).
In brackets after ≈: the same amount, converted by molar mass. Activity calls are given as the source filed them. The calls are words filed in the database; no cut-off is given here.

Tests used:
[1] = test system: Stenotrophomonas maltophilia; assay: Antimicrobial activity against Stenotrophomonas maltophilia ATCC 13637 at 64 ug/ml by broth microdilution assay; assay type: functional, organism-based
Summary of the method: (§1)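 Broth microdilution susceptibility testing following NCCLS approved standards: M27-A (yeast method) and M7-A4. Each compound was tested at a single concentration of 64 μg/ml for growth inhibition of the listed strains: S. maltophilia ATCC 13637, M. luteus Presque Isle 456, S. aureus ATCC 29213, E. coli ATCC 25922, E. cloacae ATCC 13047, E. faecalis ATCC 29212, C. albicans ATCC 90028 and C. neoformans ATCC 90112.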

Micrococcus luteus = assay: Antimicrobial activity against Micrococcus luteus Presque Isle 456 at 64 ug/ml by broth microdilution assay; assay type: functional, organism-based; summary of the method: as §1
Staphylococcus aureus = assay: Antimicrobial activity against Staphylococcus aureus ATCC 29213 at 64 ug/ml by broth microdilution assay; assay type: functional, organism-based; summary of the method: as §1
Escherichia coli = assay: Antimicrobial activity against Escherichia coli ATCC 25922 at 64 ug/ml by broth microdilution assay; assay type: functional, organism-based; summary of the method: as §1
Enterobacter cloacae = assay: Antimicrobial activity against Enterobacter cloacae ATCC 13047 at 64 ug/ml by broth microdilution assay; assay type: functional, organism-based; summary of the method: as §1
Enterococcus faecalis = assay: Antimicrobial activity against Enterococcus faecalis ATCC 29212 at 64 ug/ml by broth microdilution assay; assay type: functional, organism-based; summary of the method: as §1
Candida albicans = assay: Antimicrobial activity against Candida albicans ATCC 90028 at 64 ug/ml by broth microdilution assay; assay type: functional, organism-based; summary of the method: as §1
Cryptococcus neoformans = assay: Antimicrobial activity against Cryptococcus neoformans ATCC 90112 at 64 ug/ml by broth microdilution assay; assay type: functional, organism-based; summary of the method: as §1
P388 = assay: Antitumor activity against mouse P388 cells after 48 hrs by Sulforhodamine B; assay type: functional; details: P388, 48 h, read-out: ED50 (the source's name)

EC50 (P388) | SMILES | Activity [1] | Activity (Micrococcus luteus) | Activity (Staphylococcus aureus) | Activity (Escherichia coli) | Activity (Enterobacter cloacae) | Activity (Enterococcus faecalis) | Activity (Candida albicans) | Activity (Cryptococcus neoformans)
– | C=C1[C@H](O)[C@H]2C[C@](C)(CO)CC2=C(C)C12CC2 | inactive | inactive | inactive | inactive | inactive | inactive | inactive | inactive
5.3 µg/mL (≈ 21 µM) | C/C(C=O)=C1/CC[C@@]1(C)[C@@H]1C[C@](C)(CO)C[C@H]1O | inactive | inactive | inactive | inactive | inactive | inactive | inactive | inactive
– | CC1(C)C[C@H]2[C@H](O)C(CO)=C3[C@H](O)C[C@]3(C)[C@H]2C1 | inactive | inactive | inactive | inactive | inactive | inactive | inactive | inactive
